Holding throughout (settings): stereoisomer not certain
In one assay the target is T1, UniProt Q7TR79.
T1 sequence (whole entry): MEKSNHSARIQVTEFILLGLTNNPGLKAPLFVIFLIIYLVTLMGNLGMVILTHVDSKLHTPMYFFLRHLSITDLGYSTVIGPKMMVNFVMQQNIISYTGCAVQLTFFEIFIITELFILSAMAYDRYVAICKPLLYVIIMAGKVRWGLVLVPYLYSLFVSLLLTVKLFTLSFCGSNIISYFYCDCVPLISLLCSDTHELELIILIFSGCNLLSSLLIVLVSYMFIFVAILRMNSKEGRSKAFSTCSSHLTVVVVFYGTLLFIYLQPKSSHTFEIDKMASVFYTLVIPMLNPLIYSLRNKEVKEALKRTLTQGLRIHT
The method, boiled down:
(§1)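 Each receptor–molecule pair is labelled responsive or non-responsive (inactive) according to whether the original authors judged the measured signal statistically different from baseline. The data were taken from the main text and supplementary material of published papers and checked for typos and inconsistencies. Assay methods differed by source, with transient luciferase assays in mammalian cell lines being common.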

In the next assay the target is T2, UniProt Q7TRX0.
T2 sequence (whole entry): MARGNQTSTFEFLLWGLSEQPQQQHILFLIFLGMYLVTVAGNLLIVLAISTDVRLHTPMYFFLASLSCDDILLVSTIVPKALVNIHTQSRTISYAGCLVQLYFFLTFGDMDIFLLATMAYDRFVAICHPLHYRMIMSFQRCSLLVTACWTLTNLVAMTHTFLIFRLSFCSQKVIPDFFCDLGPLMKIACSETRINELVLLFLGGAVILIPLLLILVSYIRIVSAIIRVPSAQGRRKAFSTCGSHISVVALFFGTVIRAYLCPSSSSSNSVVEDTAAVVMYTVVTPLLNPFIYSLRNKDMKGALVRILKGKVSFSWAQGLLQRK
The gist of the method:
as §1

For a further assay, the target named is T3, UniProt Q7TRM0.
T3 sequence (whole entry): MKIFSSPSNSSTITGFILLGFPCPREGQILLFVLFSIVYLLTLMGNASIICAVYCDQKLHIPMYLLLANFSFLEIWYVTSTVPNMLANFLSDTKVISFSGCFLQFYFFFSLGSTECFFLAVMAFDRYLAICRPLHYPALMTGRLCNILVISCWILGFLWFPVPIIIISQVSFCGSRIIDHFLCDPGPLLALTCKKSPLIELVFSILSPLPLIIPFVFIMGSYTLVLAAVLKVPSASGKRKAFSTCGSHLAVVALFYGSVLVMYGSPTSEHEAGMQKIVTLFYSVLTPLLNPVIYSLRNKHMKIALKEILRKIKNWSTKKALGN
The gist of the method: as §1

Another assay addresses T4, UniProt Q7TRN9.
T4 sequence (whole entry): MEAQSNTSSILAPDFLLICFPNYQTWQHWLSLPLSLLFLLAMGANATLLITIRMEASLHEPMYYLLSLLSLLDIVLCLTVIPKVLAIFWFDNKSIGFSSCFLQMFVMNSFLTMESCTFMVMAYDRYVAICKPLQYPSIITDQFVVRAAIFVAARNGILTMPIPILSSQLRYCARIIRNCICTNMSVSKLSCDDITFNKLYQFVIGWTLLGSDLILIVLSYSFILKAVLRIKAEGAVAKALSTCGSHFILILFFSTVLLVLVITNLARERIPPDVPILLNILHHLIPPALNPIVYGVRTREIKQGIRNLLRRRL
The gist of the method:
as §1

The target in the next assay is T5, UniProt Q7TRR8.
T5 sequence (whole entry): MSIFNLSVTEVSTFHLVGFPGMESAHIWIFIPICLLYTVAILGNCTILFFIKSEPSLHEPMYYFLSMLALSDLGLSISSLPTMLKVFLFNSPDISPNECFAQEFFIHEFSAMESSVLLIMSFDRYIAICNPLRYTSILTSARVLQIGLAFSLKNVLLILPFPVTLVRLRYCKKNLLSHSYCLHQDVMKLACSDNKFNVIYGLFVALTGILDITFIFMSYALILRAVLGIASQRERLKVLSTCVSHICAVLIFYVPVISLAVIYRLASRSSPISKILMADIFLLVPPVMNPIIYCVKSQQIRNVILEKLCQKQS
The gist of the method: as §1
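Also: active if original authors judged signal statistically different from baseline.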

As to `CCCCCOC(=O)CC`, the “odorant receptor agonist call” value with UniProt Q7TR79 and with UniProt Q7TRX0 was “inactive” throughout.

For the molecule `C=C1C2CCC(C2)C1(C)C` (stereo not given), the “odorant receptor agonist call” value with UniProt Q7TR79 and with UniProt Q7TRX0 was “inactive” in each case.

For `CCCCC=O`, the “odorant receptor agonist call” value with UniProt Q7TR79 and in the assay with UniProt Q7TRX0 was “inactive” in each case.

As to `O=C(O)CCCCCCCCC(=O)O`, the “odorant receptor agonist call” value in the assay with UniProt Q7TR79 and in the assay with UniProt Q7TRX0 was “inactive” throughout.

On to `CCCCCC(C=O)=Cc1ccccc1`, for which the “odorant receptor agonist call” value with UniProt Q7TR79 and with UniProt Q7TRX0 was “inactive” each time.

Take `CC(C)=CCCC(C)=CCOC(=O)C(C)C`: the “odorant receptor agonist call” value in the assay with UniProt Q7TR79 and with UniProt Q7TRX0 was “inactive” each time.

Turning to `CCCCCC=CCCC=O`, the “odorant receptor agonist call” value with UniProt Q7TR79 and in the assay with UniProt Q7TRX0 was “inactive” throughout.

Regarding `CC(=O)OCCc1ccccc1`, the “odorant receptor agonist call” value in the assay with UniProt Q7TR79 and in the assay with UniProt Q7TRX0 was “inactive” each time.

In the case of `C=C(C)C1CCC2(C)OC2C1` (stereo not given), the “odorant receptor agonist call” value with UniProt Q7TR79 and with UniProt Q7TRX0 was “inactive” each time.

With `OCC=Cc1ccccc1`, the “odorant receptor agonist call” value with UniProt Q7TR79 and in the assay with UniProt Q7TRX0 was “inactive” each time.

As to `CCC(C)O` (stereo not given), the “odorant receptor agonist call” value in the assay with UniProt Q7TR79 and in the assay with UniProt Q7TRX0 was “inactive” each time.

Take `CSSCc1ccco1`: the “odorant receptor agonist call” value in the assay with UniProt Q7TR79 and with UniProt Q7TRX0 was “inactive” in each case.

On to `CSSSC`, for which the “odorant receptor agonist call” value with UniProt Q7TR79 and in the assay with UniProt Q7TRX0 was “inactive” throughout.

As for `C=CC(=O)CCCCC`, the “odorant receptor agonist call” value in the assay with UniProt Q7TR79 and in the assay with UniProt Q7TRX0 was “inactive” throughout.

On to `Cc1ccccc1OC(=O)C(C)C`, for which the “odorant receptor agonist call” value in the assay with UniProt Q7TR79 and in the assay with UniProt Q7TRX0 was “inactive” throughout.

With `Cc1ccc(OC(=O)C(C)C)cc1`, the “odorant receptor agonist call” value in the assay with UniProt Q7TR79 and in the assay with UniProt Q7TRX0 was “inactive” throughout.

Turning to `CC1CCC(C(C)C)C(=O)C1` (stereo not given), the “odorant receptor agonist call” value with UniProt Q7TR79 and with UniProt Q7TRX0 was “inactive” in each case.

`CCCCCCC(C=O)=Cc1ccccc1`: the “odorant receptor agonist call” value with UniProt Q7TR79 and with UniProt Q7TRX0 was “inactive” in each case.

For `CC=C(C)C=O`, the “odorant receptor agonist call” value in the assay with UniProt Q7TR79 and in the assay with UniProt Q7TRX0 was “inactive” in each case.

For the molecule `OCCc1ccccc1`, the “odorant receptor agonist call” value with UniProt Q7TR79 and with UniProt Q7TRX0 was “inactive” in each case.

Consider `CCOC(=O)C(C)CC` (stereo not given), for which the “odorant receptor agonist call” value in the assay with UniProt Q7TR79 and with UniProt Q7TRX0 was “inactive” throughout.

In the case of `O=C([O-])CCCCC(=O)[O-].[H+].[H+]`, the “odorant receptor agonist call” value in the assay with UniProt Q7TRM0, with UniProt Q7TRN9 and with UniProt Q7TRR8 was “inactive” throughout.

With `CCc1ccc(O)cc1`, the “odorant receptor agonist call” value in the assay with UniProt Q7TR79 and with UniProt Q7TRX0 was “inactive” each time.

Take `Cc1c(C)c(C)c(C=O)c(C)c1C`: the “odorant receptor agonist call” value with UniProt Q7TR79 and with UniProt Q7TRX0 was “inactive” each time.

With `COC(OC)c1ccccc1`, the “odorant receptor agonist call” value with UniProt Q7TR79 and in the assay with UniProt Q7TRX0 was “inactive” in each case.

Regarding `CNc1ccccc1C(=O)OC`, the “odorant receptor agonist call” value in the assay with UniProt Q7TR79 and in the assay with UniProt Q7TRX0 was “inactive” in each case.

With `OCCCCCCCCCO`, the “odorant receptor agonist call” value with UniProt Q7TR79 and with UniProt Q7TRX0 was “inactive” each time.

For the molecule `CCc1occc(=O)c1O`, the “odorant receptor agonist call” value with UniProt Q7TR79 and with UniProt Q7TRX0 was “inactive” each time.

Turning to `CC(CC=O)CCCC(C)(C)O` (stereo not given), the “odorant receptor agonist call” value in the assay with UniProt Q7TR79 and with UniProt Q7TRX0 was “inactive” each time.

As to `C=CC(=C)CCC=C(C)CCC=C(C)C`, the “odorant receptor agonist call” value with UniProt Q7TR79 and in the assay with UniProt Q7TRX0 was “inactive” throughout.

For `Cc1ccc2c(c1)OCC(=O)CO2`, the “odorant receptor agonist call” value with UniProt Q7TR79 and with UniProt Q7TRX0 was “inactive” throughout.

With `CCCO`, the “odorant receptor agonist call” value with UniProt Q7TR79 and in the assay with UniProt Q7TRX0 was “inactive” in each case.

Turning to `C=C(CC)CCCC(C)(C)O`, the “odorant receptor agonist call” value with UniProt Q7TR79 and with UniProt Q7TRX0 was “inactive” in each case.

With `O=C(OCc1ccccc1)c1ccccc1O`, the “odorant receptor agonist call” value in the assay with UniProt Q7TR79 and in the assay with UniProt Q7TRX0 was “inactive” each time.

Take `CC(C)CS`: the “odorant receptor agonist call” value with UniProt Q7TR79 and with UniProt Q7TRX0 was “inactive” in each case.

Take `CCCCCCCCOC=O`: the “odorant receptor agonist call” value in the assay with UniProt Q7TR79 and in the assay with UniProt Q7TRX0 was “inactive” throughout.

On to `COc1ccccc1`, for which the “odorant receptor agonist call” value with UniProt Q7TR79 and with UniProt Q7TRX0 was “inactive” in each case.

On to `CCCCCC(=Cc1ccccc1)C(OC)OC`, for which the “odorant receptor agonist call” value with UniProt Q7TR79 and in the assay with UniProt Q7TRX0 was “inactive” each time.

As for `CCC(C)c1nccnc1OC` (stereo not given), the “odorant receptor agonist call” value with UniProt Q7TR79 and with UniProt Q7TRX0 was “inactive” each time.

With `CC1(C)CC(=O)CC(=O)C1`, the “odorant receptor agonist call” value in the assay with UniProt Q7TR79 and with UniProt Q7TRX0 was “inactive” throughout.

`O=C(O)CCCBr`: the “odorant receptor agonist call” value with UniProt Q7TRM0, with UniProt Q7TRN9 and with UniProt Q7TRR8 was “inactive” in each case.

In the case of `O=C(O)CCCCBr`, the “odorant receptor agonist call” value with UniProt Q7TRM0, in the assay with UniProt Q7TRN9 and in the assay with UniProt Q7TRR8 was “inactive” in each case.

Take `O=C(O)CCCCCC(=O)O`: the “odorant receptor agonist call” value with UniProt Q7TRM0, with UniProt Q7TRN9 and in the assay with UniProt Q7TRR8 was “inactive” in each case.

For `CC1CC=CCCCCCCCCCC(=O)C1` (stereo not given), the “odorant receptor agonist call” value in the assay with UniProt Q7TR79 and in the assay with UniProt Q7TRX0 was “inactive” in each case.

Regarding `Cc1ccc(C(C)C)c(O)c1`, the “odorant receptor agonist call” value in the assay with UniProt Q7TR79 and with UniProt Q7TRX0 was “inactive” each time.

On to `CCCCCCCCCC=CC=O`, for which the “odorant receptor agonist call” value with UniProt Q7TR79 and in the assay with UniProt Q7TRX0 was “inactive” each time.

As to `CC(C)=C1CCC(C)CC1=O` (stereo not given), the “odorant receptor agonist call” value with UniProt Q7TR79 and with UniProt Q7TRX0 was “inactive” throughout.

On to `Cc1ccc(C(C)C)cc1`, for which the “odorant receptor agonist call” value with UniProt Q7TR79 and in the assay with UniProt Q7TRX0 was “inactive” each time.

`CCOC(=O)CC(C)C`: the “odorant receptor agonist call” value in the assay with UniProt Q7TR79 and with UniProt Q7TRX0 was “inactive” in each case.

On to `C1CCOC1`, for which the “odorant receptor agonist call” value in the assay with UniProt Q7TR79 and with UniProt Q7TRX0 was “inactive” each time.

Regarding `CCCC(C)C(=O)OCC` (stereo not given), the “odorant receptor agonist call” value in the assay with UniProt Q7TR79 and with UniProt Q7TRX0 was “inactive” each time.

For the molecule `CCSSCC`, the “odorant receptor agonist call” value with UniProt Q7TR79 and with UniProt Q7TRX0 was “inactive” throughout.

As to `CCCCCCCCC=CC=O`, the “odorant receptor agonist call” value with UniProt Q7TR79 and with UniProt Q7TRX0 was “inactive” each time.

Values taken from the M2OR odorant receptor database.
